Measured values: ChEMBL document CHEMBL1133719, “Synthesis and preliminary biological evaluations of CC-1065 analogues: effects of different linkers and terminal amides on biological activity” (J Med Chem, 2000)
pIC50: −log10 of the molar value. “And” between values parts separate entries of the source, which are not always exact repeats. Equal entries are not always repeated.

Experiments:
MDA-N = assay: Cytotoxicity against NCI tumor panel, MDA-N breast cancer cell line; assay type: functional, cell-based; conditions: Homo sapiens
Method in brief: (§1)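 Performed by NCI with the sulforhodamine B (SRB) method on its human tumour cell panel, using a 48-h drug incubation.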

Mus musculus [1] = organism: Mus musculus; assay: Mice bearing B16BL6 leukemia at a dose 100; assay type: functional; conditions: in the assay text read “melanoma” for “leukemia”
Method in brief: (§2)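 Female BDF1 mice (4-6 weeks old, 8 per group) were inoculated ip with 10⁶ B16BL6 melanoma cells on day 0. Drugs in dimethylacetamide were diluted in DMA:Cremophor:water (1:5:44) and given ip at 0.1 mL on days 1, 5 and 9 (doses per kg). Read-outs were %ILS = (T/C − 1) × 100 on median survival of dying animals only, mean body weight change from day 1 to day 10 (g/mouse), and 90-day survivors.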

HL-60 = assay: Cytotoxicity against NCI tumor panel, HL-60(TB) leukemia cell line; assay type: functional, cell-based; conditions: Homo sapiens
Method in brief: (§3)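 NCI cell-line panel screen run by the National Cancer Institute; sulforhodamine B (SRB) readout after 48-h drug incubation.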

Mus musculus [2] = assay: Antitumor activity was tested in mice and percent increase of life span at a dose of 100 ug/kg was reported; assay type: functional
Method in brief: (§4)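 B16BL6 cells were cultured as monolayers, and 10⁶ cells were injected ip on day 0 into female BDF1 mice (4-6 weeks, 8 per group). Drug in dimethylacetamide was diluted in DMA/Cremophor/water (1:5:44) and 0.1 mL given ip on days 1, 5 and 9. %ILS came from median survival of dying animals; 90-day survivors were counted; mean weight change covered days 1-10.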

SF-295 = assay: Cytotoxicity against NCI tumor panel, SF-295 CNS cancer cell line; assay type: functional, cell-based; conditions: Homo sapiens; method in brief: as §1
K562 = assay: Cytotoxicity against NCI tumor panel, K-562 leukemia cell line; assay type: functional, cell-based; conditions: Homo sapiens; method in brief: as §1
COLO 205 = assay: Cytotoxicity against NCI tumor panel, COLO 205 colon cancer cell line; assay type: functional, cell-based; conditions: Homo sapiens; method in brief: as §3
Mus musculus [3] = assay: Antitumor activity was tested in mice and percent increase of life span at a dose of 25 ug/kg was reported; assay type: functional
Mus musculus [4] = assay: Antitumor activity in mice bearing B16BL6 melanoma at a dose of 100 ug/kg; survivors for 90 days was reported; assay type: functional; method in brief: as §4
SNB-19 = assay: Cytotoxicity against NCI tumor panel, SNB-19 CNS cancer cell line; assay type: functional, cell-based; conditions: Homo sapiens; method in brief: as §1
EKVX = assay: Cytotoxicity against NCI tumor panel, EKVX non small-cell lung cancer cell line; assay type: functional, cell-based; conditions: Homo sapiens; method in brief: as §3
UACC-257 = assay: Cytotoxicity against NCI tumor panel, UACC-257 melanoma cancer cell line; assay type: functional, cell-based; conditions: Homo sapiens; method in brief: as §1
DU-145 = assay: Cytotoxicity against NCI tumor panel, DU145 prostate cancer cell line; assay type: functional, cell-based; conditions: Homo sapiens; method in brief: as §3
M14 = assay: Cytotoxicity against NCI tumor panel, M14 melanoma cancer cell line; assay type: functional, cell-based; conditions: Homo sapiens; method in brief: as §1
Mus musculus [5] = assay: Antitumor activity in mice bearing B16BL6 melanoma at a dose of 50 ug/kg; survivors for 90 days was reported; assay type: functional; method in brief: as §4
Mus musculus [6] = organism: Mus musculus; assay: Mean body weight change between 1-10 days; assay type: functional; method in brief: as §2
Mus musculus [7] = organism: Mus musculus; assay: Body weight change between days 0 and the day when the animal weight was the lowest; assay type: functional
Method in brief: (§5)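 Male BDF1 mice, 4-6 weeks old, 6 per group, were given 10⁵ L1210 cells ip on day 0. Drug in DMF was diluted in 30% DMSO/0.5% glucose and given ip on days 1, 5 and 9. %ILS = (T/C − 1) × 100 on median survival of dying animals only; 30-day survivors noted separately. Group weight change was taken from day 0 to the lowest-weight day.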

MDA-MB-231 = assay: Cytotoxicity against NCI tumor panel, MDA-MB-231/ATCC breast cancer cell line; assay type: functional, cell-based; conditions: Homo sapiens; method in brief: as §1
Mus musculus [8] = assay: Antitumor activity in mice bearing L1210 Leukemia at a dose of 30 ug/kg; survivors for 60 days was reported; assay type: functional
Method in brief: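 Female CDF1 mice, 10 per group, got 100 L1210 cells ip on day 0. Drug in DMSO was diluted with 30% DMSO in 0.5% glucose and dosed ip on days 1, 5 and 9. Long-term (60-day) survivors are given as percent of the group.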

MOLT-4 = assay: Cytotoxicity against NCI tumor panel, MOLT-4 leukemia cell line; assay type: functional, cell-based; conditions: Homo sapiens; method in brief: as §1
NCI-H23 = assay: Cytotoxicity against NCI tumor panel, NCI-H 23 non small-cell lung cancer cell line; assay type: functional, cell-based; conditions: Homo sapiens; method in brief: as §1
SN12C = assay: Cytotoxicity against NCI tumor panel, SN12C renal cancer cell line; assay type: functional, cell-based; conditions: Homo sapiens; method in brief: as §1
[9] = Minimal drug concentration necessary to inhibit incorporation of [3H]thymidine in U937 Leukemia cells; assay type: functional, cell-based, Homo sapiens
Mus musculus [10] = assay: Antitumor activity in BDF1 male mice bearing L1210 Leukemia at a dose of 25 ug/kg; survivors for 30 days was reported; assay type: functional; method in brief: as §5
HCT-15 = assay: Cytotoxicity against NCI tumor panel, HCT-15 colon cancer cell line; assay type: functional, cell-based; conditions: Homo sapiens; method in brief: as §3

Question: With `CC(=O)Nc1ccc2[nH]c(C(=O)Nc3ccc4[nH]c(C(=O)N5CC(CCl)c6c5cc(O)c5ccccc65)cc4c3)cc2c1` (stereo not given) as the molecule, how does the pIC50 (MDA-N) read?
Answer: 8.65

Question: And the Dose (Mus musculus [1])?
Answer: 0.1 mg/kg

Question: What about the pIC50 (HL-60) of the same molecule?
Answer: 8.85

Question: What about the ILS at 0.1 mg/kg (Mus musculus [2]) of the same molecule?
Answer: 91%

Question: And the pIC50 (SF-295)?
Answer: 8.58

Question: And the pIC50 (K562)?
Answer: 8.42

Question: What about the pIC50 (COLO 205) of the same molecule?
Answer: 8.52

Question: What about the ILS (Mus musculus [3]) of the same molecule?
Answer: 67% and 107%

Question: And the No. of survivors (Mus musculus [4])?
Answer: 1

Question: What about the pIC50 (SNB-19) of the same molecule?
Answer: 8.59

Question: What about the pIC50 (EKVX) of the same molecule?
Answer: 8.62

Question: And the pIC50 (UACC-257)?
Answer: 8.61

Question: What about the pIC50 (DU-145) of the same molecule?
Answer: 9.01

Question: What about the pIC50 (M14) of the same molecule?
Answer: 8.83

Question: What about the No. of survivors (Mus musculus [5]) of the same molecule?
Answer: 0

Question: And the Weight (Mus musculus [6])?
Answer: 1.1 g and 0.3 g and 0.9 g

Question: What about the Weight (Mus musculus [7]) of the same molecule?
Answer: 23%

Question: And the pIC50 (MDA-MB-231)?
Answer: 8.22

Question: And the % survivors (Mus musculus [8])?
Answer: 40%

Question: And the pIC50 (MOLT-4)?
Answer: 9.43

Question: What about the pIC50 (NCI-H23) of the same molecule?
Answer: 8.87

Question: What about the pIC50 (SN12C) of the same molecule?
Answer: 8.52

Question: And the pIC50 [9]?
Answer: 9.40

Question: And the No. of survivors (Mus musculus [10])?
Answer: 0

Question: What about the pIC50 (HCT-15) of the same molecule?
Answer: < 8.00
